Measurements: ChEMBL document CHEMBL4387794, “Constituents of the Edible Leaves of Melicope pteleifolia with Potential Analgesic Activity” (J Nat Prod, 2019)
Activity calls are given as the source filed them. No cut-off for these calls is given here.

Legend:
HaCaT [1] = test: Antipyretic activity in human HaCaT cells assessed as inhibition of TNFalpha-induced PGE2 production at 50 uM pre-incubated for 2 hrs before TNFalpha stimulation for 24 hrs by ELISA; format: functional, cell-based
Summary of the method: (§1)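 HaCaT keratinocytes, seeded at 1.5 × 10^5 cells/well and grown overnight, then serum-starved 12 h. Pretreated with compounds for 2 h, then stimulated 24 h with 20 ng/mL TNF-α; unstimulated cells as negative control. Supernatant PGE2 quantified by ELISA, absorbance 450 nm. Means ± SD of three independent experiments.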

HaCaT [2] = test: Antipyretic activity in human HaCaT cells assessed as inhibition of TNFalpha-induced PGE2 production at 100 uM pre-incubated for 2 hrs before TNFalpha stimulation for 24 hrs by ELISA; format: functional, cell-based; summary of the method: as §1
HaCaT [3] = test: Cytotoxicity in human HaCaT cells assessed as reduction in cell viability at 100 uM incubated for 2 4 hrs by MTT assay; format: cell-based
Summary of the method: (§2)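 MTT viability in HaCaT cells seeded at 10^4 cells/well. After 12 h, compounds added in serum-free medium for 24 h, then MTT 4 h. Formazan dissolved in DMSO, absorbance read at 550 nm. Triplicate wells, experiments repeated at least three times.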

HaCaT [4] = test: Cytotoxicity in human HaCaT cells assessed as reduction in cell viability at 50 uM incubated for 2 4 hrs by MTT assay; format: cell-based; summary of the method: as §2
Mus musculus = test: Antipyretic activity in ICR mouse assessed as suppression of LPS-induced febrile response measured at 10 mg/kg, po administered 30 mins before LPS injection and measured up to 6 hrs post LPS injection; format: functional, organism-based
Summary of the method: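 Male 8-week-old ICR mice, 5 per group, reverse 12 h light/dark cycle. Compound suspended in 0.5% carboxymethyl cellulose, given orally 30 min before i.p. LPS (0.5 mg/kg in pyrogen-free PBS). Baseline rectal Tb from six readings over 2 h, then Tb followed to 6 h post-LPS. Each hour compared to LPS group, Student t-test, p < 0.05.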

[5] = 50 uM, in the assay text read “at 50 uM” for “at 100 uM”

SMILES	inhibition (HaCaT [1])	inhibition (HaCaT [2]; [5])	Activity (HaCaT [3])	Activity (HaCaT [4])	inhibition (HaCaT [2]; 100 uM)	Activity (Mus musculus)
COc1cc(/C=C/C(=O)OC[C@H]2O[C@@H](c3c(O)c(C(C)=O)c(O)c([C@@H]4O[C@H](COC(=O)/C=C/c5ccc(O)cc5)[C@@H](O)[C@H](O)[C@H]4O)c3O)[C@H](O)[C@@H](O)[C@@H]2O)ccc1O	Active	Active	Toxic	Non-Toxic		
CC(=O)c1c(O)c([C@@H]2O[C@H](CO)[C@@H](O)[C@H](O)[C@H]2O)c(O)c2c1O[C@]1(C2)O[C@H](CO)[C@@H](O)[C@@H]1O	Active		Non-Toxic		Active	
COc1cc(/C=C/C(=O)OC[C@H]2O[C@@H](c3c(O)c(C(C)=O)c(O)c([C@@H]4O[C@H](CO)[C@@H](O)[C@H](O)[C@H]4O)c3O)[C@H](O)[C@@H](O)[C@@H]2O)ccc1O	Active		Non-Toxic		Active	
CC(=O)c1c(O)c([C@@H]2O[C@H](CO)[C@@H](O)[C@H](O)[C@H]2O)c(O)c2c1O[C@]1(C2)O[C@H](CO)[C@@H](O)[C@H]1O	Active		Non-Toxic		Active	
CC(=O)c1c(O)c([C@@H]2O[C@H](CO)[C@@H](O)[C@H](O)[C@H]2O)c(O)c([C@@H]2O[C@H](COC(=O)/C=C/c3ccc(O)cc3)[C@@H](O)[C@H](O)[C@H]2O)c1O	Active		Non-Toxic		Active	
COc1cc(/C=C/C(=O)OC[C@H]2O[C@@H](c3c(O)c(C(C)=O)c(O)c([C@@H]4O[C@H](COC(=O)/C=C/c5ccc(O)c(OC)c5)[C@@H](O)[C@H](O)[C@H]4O)c3O)[C@H](O)[C@@H](O)[C@@H]2O)ccc1O	Active	Active	Toxic	Non-Toxic		
CC(=O)Oc1ccccc1C(=O)O					Active	
CC(=O)c1c(O)c([C@@H]2O[C@H](CO)[C@@H](O)[C@H](O)[C@H]2O)c(O)c([C@@H]2O[C@H](COC(=O)[C@H]3[C@H](C(=O)OC[C@H]4O[C@@H](c5c(O)c(C(C)=O)c(O)c([C@@H]6O[C@H](CO)[C@@H](O)[C@H](O)[C@H]6O)c5O)[C@H](O)[C@@H](O)[C@@H]4O)[C@@H](c4ccc(O)cc4)[C@@H]3c3ccc(O)cc3)[C@@H](O)[C@H](O)[C@H]2O)c1O	Active		Non-Toxic		Active	
CC(=O)c1c(O)c([C@@H]2O[C@H](CO)[C@@H](O)[C@H](O)[C@H]2O)c(O)c([C@@H]2O[C@H](COC(=O)c3ccccc3)[C@@H](O)[C@H](O)[C@H]2O)c1O	Active		Non-Toxic		Active	
CC(=O)c1c(O)c([C@@H]2O[C@H](COC(=O)/C=C/c3ccc(O)cc3)[C@@H](O)[C@H](O)[C@H]2O)c(O)c([C@@H]2O[C@H](COC(=O)/C=C/c3ccc(O)cc3)[C@@H](O)[C@H](O)[C@H]2O)c1O	Active		Non-Toxic		Active	
CC(=O)c1c(O)c([C@@H]2O[C@H](CO)[C@@H](O)[C@H](O)[C@H]2O)c(O)c2c1O[C@@]1(C2)O[C@H](CO)[C@H](O)[C@@H]1O	Active		Non-Toxic		Active	
CC(=O)c1c(O)c([C@@H]2O[C@H](CO)[C@@H](O)[C@H](O)[C@H]2O)c(O)c2c1O[C@@]1(C2)O[C@H](CO)[C@@H](O)[C@@H]1O	Active		Non-Toxic		Active	
CC(=O)c1c(O)c([C@@H]2O[C@H](CO)[C@@H](O)[C@H](O)[C@H]2O)c(O)c([C@@H]2O[C@H](CO)[C@@H](O)[C@H](O)[C@H]2O)c1O	Active		Non-Toxic		Active	Active
CC(=O)c1c(O)c([C@@H]2O[C@H](CO)[C@@H](O)[C@H](O)[C@H]2O)c(O)c2c1O[C@@]1(C2)O[C@@H](CO)[C@H](O)[C@H]1O	Active		Non-Toxic		Active	
